# Assay results published in ChEMBL document CHEMBL2086296, “Synthesis of novel quinoline-2-one based chalcones of potential anti-tumor activity” (Eur J Med Chem, 2012).
# Tests used:
# [1] = tested on: EKVX; test: (§1) Cytotoxicity against human EKVX cells after 24 hrs by SRB assay; format: functional
# Method in brief: (§2)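 NCI 60-line screen. Cells in RPMI 1640 with 5% FBS and 2 mM L-glutamine, seeded at 5,000–40,000 cells/well by doubling time, then incubated 24 h at 37 °C, 5% CO2 before dosing. Time-zero plates fixed with TCA at drug addition. DMSO stocks diluted in medium with gentamicin to five concentrations, […]. Protein read by SRB staining. GI50, TGI and LC50 derived relative to control and time-zero.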
# [2] = tested on: NCI-H460; test: Cytotoxicity against human NCI-H460 cells after 24 hrs by SRB assay; format: functional; conditions: NCI-H460, 24 h; method in brief: as §2
# [3] = tested on: NCI-H522; test: Cytotoxicity against human NCI-H522 cells after 24 hrs by SRB assay; format: functional; conditions: NCI-H522, 24 h; method in brief: as §2
# [4] = tested on: HOP-92; test: (§3) Cytotoxicity against human HOP92 cells after 24 hrs by SRB assay; format: functional; conditions: HOP-92, 24 h; method in brief: as §2
# [5] = tested on: HCT-15; test: Cytotoxicity against human HCT15 cells after 24 hrs by SRB assay; format: functional; conditions: HCT-15, 24 h; method in brief: as §2
# [6] = tested on: KM12; test: Cytotoxicity against human KM12 cells after 24 hrs by SRB assay; format: functional; conditions: KM12, 24 h; method in brief: as §2
# [7] = tested on: SF-539; test: Cytotoxicity against human SF539 cells after 24 hrs by SRB assay; format: functional; conditions: SF-539, 24 h; method in brief: as §2
# [8] = tested on: U-251; test: (§4) Cytotoxicity against human U251 cells after 24 hrs by SRB assay; format: functional; conditions: U-251, 24 h
# Method in brief: (§5)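 NCI 60-cell screen. Cells are grown in RPMI 1640 with 5% FBS and 2 mM L-glutamine and seeded at 5,000–40,000 cells/well according to doubling time. They are preincubated 24 h at 37 °C in 5% CO2, and Tz plates are TCA-fixed at drug addition. Drug stock is in DMSO, diluted in medium with gentamicin, and tested at five concentrations (100, 10, 1.0, 0.1, […]). Protein is read by SRB staining. GI50, TGI and LC50 are derived relative to time-zero and control wells.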
# [9] = tested on: SF-268; test: Cytotoxicity against human SF268 cells after 24 hrs by SRB assay; format: functional; conditions: SF-268, 24 h; method in brief: as §2
# [10] = tested on: LOX IMVI; test: Cytotoxicity against human LOXIMVI cells after 24 hrs by SRB assay; format: functional; method in brief: as §2
# [11] = tested on: MDA-MB-435; test: Cytotoxicity against human MDA-MB-435 cells after 24 hrs by SRB assay; format: functional; conditions: MDA-MB-435, 24 h; method in brief: as §2
# [12] = tested on: OVCAR-3; test: (§6) Cytotoxicity against human OVCAR3 cells after 24 hrs by SRB assay; format: functional; conditions: OVCAR-3, 24 h; method in brief: as §2
# [13] = tested on: RXF 393; test: Cytotoxicity against human RXF393 cells after 24 hrs by SRB assay; format: functional; conditions: RXF 393, 24 h; method in brief: as §2
# [14] = tested on: TK-10; test: Cytotoxicity against human TK10 cells after 24 hrs by SRB assay; format: functional; conditions: TK-10, 24 h; method in brief: as §5
# [15] = tested on: DU-145; test: Cytotoxicity against human DU145 cells after 24 hrs by SRB assay; format: functional; conditions: DU-145, 24 h; method in brief: as §2
# [16] = tested on: MCF7; test: Cytotoxicity against human MCF7 cells after 24 hrs by SRB assay; format: functional; conditions: MCF7, 24 h; method in brief: as §2
# [17] = tested on: CCRF-CEM; test: (§7) Cytotoxicity against human CCRF-CEM cells after 24 hrs by SRB assay; format: cell-based
# Method in brief: (§8)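 NCI 60-cell screen. Cells grown in RPMI 1640 with 5% FBS and 2 mM L-glutamine, seeded at 5,000–40,000 cells/well, preincubated 24 h at 37 °C in 5% CO2. Drug stock in DMSO, diluted in medium with gentamicin; five final concentrations, 100, 10, 1.0, 0.1 and […]. Time-zero plates were TCA-fixed. Protein read by SRB staining; GI50, TGI and LC50 taken relative to time-zero.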
# [18] = tested on: HL-60; test: Cytotoxicity against human HL60 cells after 24 hrs by SRB assay; format: cell-based; conditions: hl-60, 24 h; method in brief: as §8
# [19] = tested on: MOLT-4; test: Cytotoxicity against human MOLT4 cells after 24 hrs by SRB assay; format: cell-based; conditions: molt-4, 24 h; method in brief: as §8
# [20] = tested on: EKVX; test: as §1; format: cell-based; method in brief: as §8
# [21] = tested on: NCI-H23; test: Cytotoxicity against human NCI-H23 cells after 24 hrs by SRB assay; format: cell-based; conditions: nci-h23, 24 h; method in brief: as §8
# [22] = tested on: HOP-92; test: as §3; format: cell-based; conditions: hop-92, 24 h; method in brief: as §8
# [23] = tested on: HT-29; test: Cytotoxicity against human HT-29 cells after 24 hrs by SRB assay; format: cell-based; conditions: ht-29, 24 h; method in brief: as §8
# [24] = tested on: HCC 2998; test: Cytotoxicity against human HCC2998 cells after 24 hrs by SRB assay; format: cell-based; conditions: hcc 2998, 24 h; method in brief: as §8
# [25] = tested on: U-251; test: as §4; format: cell-based; conditions: u-251, 24 h
# Method in brief: (§9)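 NCI 60-cell-line screen: cells grown in RPMI 1640 with 5% FBS and 2 mM L-glutamine, seeded at 5,000–40,000 cells/well by doubling time, and preincubated 24 h at 37 °C in 5% CO2. Time-zero plates were TCA-fixed. DMSO stocks were diluted in medium with gentamicin to five concentrations (100, 10, 1.0, 0.1, […]). Protein was read by SRB, and GI50, TGI and LC50 were derived against time-zero.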
# [26] = tested on: SNB-75; test: Cytotoxicity against human SNB75 cells after 24 hrs by SRB assay; format: cell-based; conditions: snb-75, 24 h; method in brief: as §9
# [27] = tested on: RPMI-8226; test: Cytotoxicity against human RPMI8226 cells after 24 hrs by SRB assay; format: functional; conditions: RPMI-8226, 24 h; method in brief: as §2
# [28] = tested on: CCRF-CEM; test: as §7; format: functional; method in brief: as §2
# [29] = tested on: UACC-257; test: Cytotoxicity against human UACC257 cells after 24 hrs by SRB assay; format: cell-based; conditions: uacc-257, 24 h; method in brief: as §9
# [30] = tested on: OVCAR-3; test: as §6; format: cell-based; conditions: ovcar-3, 24 h; method in brief: as §8
# [31] = tested on: OVCAR-5; test: Cytotoxicity against human OVCAR5 cells after 24 hrs by SRB assay; format: cell-based; conditions: ovcar-5, 24 h; method in brief: as §8
# [32] = tested on: ACHN; test: Cytotoxicity against human ACHN cells after 24 hrs by SRB assay; format: cell-based; method in brief: as §8
# [33] = tested on: CAKI-1; test: Cytotoxicity against human CAKI-1 cells after 24 hrs by SRB assay; format: cell-based; conditions: caki-1, 24 h; method in brief: as §8
# [34] = tested on: SN12C; test: Cytotoxicity against human SN12C cells after 24 hrs by SRB assay; format: cell-based; method in brief: as §9
# [35] = tested on: BT-549; test: Cytotoxicity against human BT549 cells after 24 hrs by SRB assay; format: cell-based; conditions: bt-549, 24 h; method in brief: as §8
# [36] = tested on: T47D; test: Cytotoxicity against human T47D cells after 24 hrs by SRB assay; format: cell-based; method in brief: as §9
# [37] = tested on: 786-0; test: Cytotoxicity against human 786-0 cells after 24 hrs by SRB assay; format: functional; conditions: 786-0, 24 h; method in brief: as §2
structure (smiles),measurement,setting,value
O=C(/C=C/c1cc2ccccc2[nH]c1=O)c1ccc(O)cc1,GI50,[1],13.4 µM
same,TGI,[1],27.2 µM
same,GI50,[2],2.39 µM
same,TGI,[2],6.87 µM
same,GI50,[3],1.7 µM
same,TGI,[3],3.29 µM
same,GI50,[4],3.26 µM
same,TGI,[4],23.2 µM
same,GI50,[5],2.71 µM
same,TGI,[5],12.8 µM
same,GI50,[6],1.89 µM
same,TGI,[6],4.5 µM
same,GI50,[7],2.55 µM
same,TGI,[7],8.64 µM
same,GI50,[8],2.6 µM
same,TGI,[8],10.9 µM
same,GI50,[9],3.76 µM
same,TGI,[9],23.3 µM
same,GI50,[10],2.47 µM
same,TGI,[10],12.7 µM
same,GI50,[11],2.94 µM
same,TGI,[11],16.8 µM
same,GI50,[12],3.22 µM
same,TGI,[12],11.8 µM
same,GI50,[13],1.65 µM
same,TGI,[13],3.23 µM
same,GI50,[14],3.81 µM
same,TGI,[14],11.8 µM
same,GI50,[15],4.02 µM
same,TGI,[15],14.3 µM
same,GI50,[16],3.49 µM
same,TGI,[16],16.8 µM
same,LC50,[17],> 100 µM
same,LC50,[18],> 100 µM
same,LC50,[19],> 100 µM
same,LC50,[20],55.2 µM
same,LC50,[21],> 100 µM
same,LC50,[22],> 100 µM
same,LC50,[23],41.4 µM
same,LC50,[24],59.6 µM
same,LC50,[25],45.3 µM
same,LC50,[26],55 µM
same,GI50,[27],3.2 µM
same,TGI,[27],24.8 µM
same,GI50,[28],2.38 µM
same,TGI,[28],> 100 µM
same,LC50,[29],47.9 µM
same,LC50,[30],35 µM
same,LC50,[31],44.4 µM
same,LC50,[32],34 µM
same,LC50,[33],> 100 µM
same,LC50,[34],> 100 µM
same,LC50,[35],> 100 µM
same,LC50,[36],79.6 µM
O=C(/C=C/c1cc2ccccc2[nH]c1=O)/C=C/c1cc2ccccc2[nH]c1=O,GI50,[1],2.61 µM
same,TGI,[1],> 100 µM
same,GI50,[2],4.63 µM
same,TGI,[2],> 100 µM
same,GI50,[3],2.52 µM
same,GI50,[4],> 100 µM
same,TGI,[4],> 100 µM
same,GI50,[5],2.02 µM
same,TGI,[5],> 100 µM
same,GI50,[6],0.494 µM
same,TGI,[6],1.83 µM
same,GI50,[7],2.13 µM
same,TGI,[7],> 100 µM
same,GI50,[8],0.372 µM
same,TGI,[8],2.1 µM
same,GI50,[9],3.75 µM
same,TGI,[9],> 100 µM
same,GI50,[10],0.134 µM
same,TGI,[10],0.352 µM
same,GI50,[11],0.258 µM
same,TGI,[11],0.81 µM
same,GI50,[12],4.2 µM
same,TGI,[12],> 100 µM
same,GI50,[13],1.79 µM
same,TGI,[13],3.73 µM
same,GI50,[14],4.6 µM
same,TGI,[14],> 100 µM
same,GI50,[37],2.75 µM
same,TGI,[37],6.82 µM
same,GI50,[15],4.18 µM
same,TGI,[15],> 100 µM
same,GI50,[16],0.327 µM
same,TGI,[16],> 100 µM
same,LC50,[17],> 100 µM
same,LC50,[18],> 100 µM
same,LC50,[19],> 100 µM
same,LC50,[20],> 100 µM
same,LC50,[21],> 100 µM
same,LC50,[22],> 100 µM
same,LC50,[24],5.25 µM
same,LC50,[25],> 100 µM
same,GI50,[27],0.341 µM
same,TGI,[27],> 100 µM
same,GI50,[28],0.697 µM
same,TGI,[28],> 100 µM
same,LC50,[29],> 100 µM
same,LC50,[30],> 100 µM
same,LC50,[32],> 100 µM
same,LC50,[33],> 100 µM
same,LC50,[34],> 100 µM
same,LC50,[35],> 100 µM
same,LC50,[36],> 100 µM
